This is an account of results in ChEMBL document CHEMBL5346963, “Innovative Strategy toward Mutant CFTR Rescue in Cystic Fibrosis: Design and Synthesis of Thiadiazole Inhibitors of the E3 Ligase RNF5” (J Med Chem, 2023).

A short description of series [1]: Aggregation property of the compound in PBS buffer at pH 7.5 by 1D 1H-NMR analysis. The class given is physicochemical. The method in brief:
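Solubility by 1H 1D NMR and aggregation by WaterLOGSY at 298 K in PBS pH 7.5 with 1 μM ZnCl2, 1 mM DTT, 10% D2O, 1% DMSO-d6. Theoretical concentrations 20, 50 and 100 μM, with 200 μM 4-trifluoromethyl benzoic acid as internal reference. WaterLOGSY: mixing time 1.7 s, relaxation delay 2 s, 256 scans.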

Series [2] has as its system CFBE41o-. The experiment in a line: Antiproliferative activity against human CFBE41o- cells harbouring CFTR F508del mutant/HS-YFP at 5 uM incubated for 48 hrs. The class given is toxicity, cell-based. The method in brief:
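Cells plated at 5000/well and treated after 6 h with compound (5 μM) or DMSO. Cell-covered area was followed by the YFP signal over 48 h on a high-content imager. Means ± SEM, n = 6. Three independent experiments; ANOVA with Dunnett test.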

The test system of series [3] is CFBE41o-. The experiment in a line: Induction of apoptosis in human CFBE41o- cells assessed as increase in apoptosis at 100 uM incubated for 24 hrs by Hoechst 33342 and propidium iodide staining based analysis. The class given is toxicity, cell-based. The method in brief: (§1)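 Cells were plated at 10,000/well and treated after 6 h with compound (5, 20, 100 μM), VX-809 (1 μM), MG132 (50 μM) or DMSO for 24 h. Hoechst 33342 counted total nuclei and propidium iodide counted apoptotic nuclei, by high-content imaging. Means ± SEM; ANOVA with Dunnett test.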

Series [4] deals with CFBE41o-. The experiment in a line: Induction of autophagy in human CFBE41o- cells harbouring CFTR F508del mutant assessed as increase in number of autophagic vacuoles at 5 uM incubated for 24 hrs by confocal microscopy based analysis. The class given is functional, cell-based. The procedure, abridged:
(§2)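 CFBE41o– F508del/HS-YFP cells (50,000/well) were treated 24 h with compound (5 μM), VX-809 (1 μM) or DMSO. SAR405 (2 μM) and torin1 (20 nM) were added near the end of incubation. Cells were then loaded with 50 μM MDC in PBS for 10 min at 37 °C, washed, and imaged. MDC spot number was normalized to control. n = 3; ANOVA with Dunnett test.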

Series [5] concerns the target Cystic fibrosis transmembrane conductance regulator (Homo sapiens, UniProt P13569, F508DEL). The series is described as follows: Corrector activity at CFTR F508del mutant in human CFBE41o- cells coexpressing HS-YFP incubated for 25 mins by microplate reader based analysis. In kind it is cell-based. The method in brief:
(§3)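 CFBE41o– cells stably expressing F508del-CFTR and HS-YFP were treated 24 h after seeding; DMSO and VX-809 (1 μM) served as controls. Cells were stimulated 25 min with forskolin (20 μM) plus VX-770 (1 μM). YFP was read for 2 s before and 12 s after iodide injection. Initial slope came from an exponential fit of the final 11 s. Three independent experiments.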

For series [6], the system named is CFBE41o-. The experiment in a line: Induction of autophagy in human CFBE41o- cells harbouring CFTR F508del mutant assessed as increase in number of autophagic vacuoles at 20 nM incubated for 3 hrs by confocal microscopy based analysis. The class given is functional, cell-based. The procedure, abridged:
as §2

The test system of series [7] is Cystic fibrosis transmembrane conductance regulator (Homo sapiens), P13569 [F508del]. The experiment in a line: Corrector activity at CFTR F508del mutant in human CFBE41o- cells assessed as increase in CFTR mutant activity at 5 uM in presence of VX-809 incubated for 24 hrs. The class given is cell-based. The method in brief:
as §3

The test system is the same in series [8]. The series is described as follows: Corrector activity at CFTR F508del mutant in human CFBE41o- cells assessed as increase in CFTR mutant activity at 5 uM in presence of VX-445 incubated for 24 hrs. In kind it is cell-based. The procedure, abridged:
as §3

Series [9] shares this test system. The series is described as follows: Corrector activity at CFTR F508del mutant in human CFBE41o- cells assessed as increase in CFTR mutant activity at 5 uM in presence of VX-661/VX-445 incubated for 24 hrs. The class given is cell-based. The procedure, abridged:
as §3

For series [10] the test system is unchanged. The series is described as follows: Corrector activity at CFTR F508del mutant in human CFBE41o- cells transfected with NT siRNA assessed as increase in CFTR mutant activity at 5 uM incubated for 24 hrs. In kind it is cell-based. The procedure, abridged:
(§4)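 CFBE41o– F508del/HS-YFP cells were reverse-transfected with 50 nM (final) NT or RNF5 siRNA using lipofectamine 2000. Medium was changed next day, then compounds were given for 24 h at 37 °C. Readout was the YFP iodide-influx assay after forskolin (20 μM) plus VX-770 (1 μM) stimulation.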

Series [11] shares this test system. The experiment in a line: Corrector activity at CFTR F508del mutant in human CFBE41o- cells transfected with NT siRNA assessed as increase in CFTR mutant activity at 5 uM incubated for 24 hrs in presence of VX-661/VX-445. In kind it is cell-based. The procedure, abridged:
as §4

The test system is the same in series [12]. The experiment in a line: Corrector activity at CFTR F508del mutant in human CFBE41o- cells transfected with RNF5 siRNA assessed as increase in CFTR mutant activity at 5 uM incubated for 24 hrs. In kind it is cell-based. The procedure, abridged:
as §4

Series [13] has the same test system. The experiment in a line: Corrector activity at CFTR F508del mutant in human CFBE41o- cells transfected with RNF5 siRNA assessed as increase in CFTR mutant activity at 5 uM incubated for 24 hrs in presence of VX-661/VX-445. The class given is cell-based. The procedure, abridged: as §4
Series [14] shares this test system. The series is described as follows: Corrector activity at CFTR F508del mutant in human CFBE41o- cells assessed as rescue of CFTR mutant at 5 uM incubated for 24 hrs in presence of VX661/VX-445 by Western blot analysis. In kind it is cell-based.
For series [15] the test system is unchanged. The experiment in a line: Corrector activity at CFTR F508del mutant in human CFBE41o- cells assessed as appearance of CFTR mutant forms at 5 uM incubated for 24 hrs in presence of MG-132 by Western blot analysis. The class given is cell-based. The procedure, abridged: (§5)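 Confluent CFBE41o– F508del cells were treated 24 h, with MG-132 (10 μM) or DMSO in the last 4 h. Lysate (600 μg protein) was immunoprecipitated with rabbit anti-CFTR (2 μg, 1 h RT) and protein A/G beads, then eluted reducing. Samples ran on 4–15% gradient SDS-PAGE and were western blotted. Bands were read by chemiluminescence, with densitometry of ubiquitylated CFTR.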

The test system is the same in series [16]. The series is described as follows: Corrector activity at CFTR F508del mutant in human CFBE41o- cells assessed as decrease in accumulation of ubiquitylated CFTR at 5 uM incubated for 24 hrs in presence of VX-661/VX-445 by Western blot analysis. In kind it is cell-based. The method in brief:
as §5

The test system is the same in series [17]. The experiment in a line: Corrector activity at CFTR F508del mutant in human CFBE41o- cells assessed as appearance of CFTR mutant forms at 10 uM incubated for 4 hrs by Western blot analysis. The class given is cell-based.
The test system is the same in series [18]. The experiment in a line: Corrector activity at CFTR F508del mutant in human CFBE41o- cells assessed as decrease in accumulation of ubiquitylated CFTR at 10 uM incubated for 4 hrs in presence of MG-132 by Western blot analysis. In kind it is cell-based. The procedure, abridged:
as §5

For series [19], the target named is E3 ubiquitin-protein ligase RNF5 (Homo sapiens) (UniProt Q99942). The series is described as follows: Binding affinity to recombinant human RNF5 (1 to 117 residues) expressed in Escherichia coli BL21(DE3) at 50 uM by Microscale thermophoresis analysis. The procedure, abridged: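 Human RNF5 aa 1–117 was expressed GST-tagged in E. coli BL21(DE3) with 0.2 mM IPTG for 5 h at 37 °C. It was purified on glutathione resin, TEV-cleaved, and RED-NHS labelled (5 nM). Binding check was run in PBS with 0.05% Tween-20, 0.1% PEG-8000 and 1 μM ZnCl2, ± 1 mM DTT, at ≤5% DMSO. Medium MST power, 20% excitation.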

In series [20] the test system is CFBE41o-. The series is described as follows: Induction of apoptosis in human CFBE41o- cells assessed as increase in apoptosis at 1 uM incubated for 24 hrs by Hoechst 33342 and propidium iodide staining based analysis. In kind it is toxicity, cell-based. The procedure, abridged: as §1

Activity calls are given as the source filed them. Unless noted, the calls are words filed in the database; no cut-off is given here.

Cystic fibrosis transmembrane conductance regulator (Homo sapiens), P13569 [F508del], sequence (P13569 as listed by the source): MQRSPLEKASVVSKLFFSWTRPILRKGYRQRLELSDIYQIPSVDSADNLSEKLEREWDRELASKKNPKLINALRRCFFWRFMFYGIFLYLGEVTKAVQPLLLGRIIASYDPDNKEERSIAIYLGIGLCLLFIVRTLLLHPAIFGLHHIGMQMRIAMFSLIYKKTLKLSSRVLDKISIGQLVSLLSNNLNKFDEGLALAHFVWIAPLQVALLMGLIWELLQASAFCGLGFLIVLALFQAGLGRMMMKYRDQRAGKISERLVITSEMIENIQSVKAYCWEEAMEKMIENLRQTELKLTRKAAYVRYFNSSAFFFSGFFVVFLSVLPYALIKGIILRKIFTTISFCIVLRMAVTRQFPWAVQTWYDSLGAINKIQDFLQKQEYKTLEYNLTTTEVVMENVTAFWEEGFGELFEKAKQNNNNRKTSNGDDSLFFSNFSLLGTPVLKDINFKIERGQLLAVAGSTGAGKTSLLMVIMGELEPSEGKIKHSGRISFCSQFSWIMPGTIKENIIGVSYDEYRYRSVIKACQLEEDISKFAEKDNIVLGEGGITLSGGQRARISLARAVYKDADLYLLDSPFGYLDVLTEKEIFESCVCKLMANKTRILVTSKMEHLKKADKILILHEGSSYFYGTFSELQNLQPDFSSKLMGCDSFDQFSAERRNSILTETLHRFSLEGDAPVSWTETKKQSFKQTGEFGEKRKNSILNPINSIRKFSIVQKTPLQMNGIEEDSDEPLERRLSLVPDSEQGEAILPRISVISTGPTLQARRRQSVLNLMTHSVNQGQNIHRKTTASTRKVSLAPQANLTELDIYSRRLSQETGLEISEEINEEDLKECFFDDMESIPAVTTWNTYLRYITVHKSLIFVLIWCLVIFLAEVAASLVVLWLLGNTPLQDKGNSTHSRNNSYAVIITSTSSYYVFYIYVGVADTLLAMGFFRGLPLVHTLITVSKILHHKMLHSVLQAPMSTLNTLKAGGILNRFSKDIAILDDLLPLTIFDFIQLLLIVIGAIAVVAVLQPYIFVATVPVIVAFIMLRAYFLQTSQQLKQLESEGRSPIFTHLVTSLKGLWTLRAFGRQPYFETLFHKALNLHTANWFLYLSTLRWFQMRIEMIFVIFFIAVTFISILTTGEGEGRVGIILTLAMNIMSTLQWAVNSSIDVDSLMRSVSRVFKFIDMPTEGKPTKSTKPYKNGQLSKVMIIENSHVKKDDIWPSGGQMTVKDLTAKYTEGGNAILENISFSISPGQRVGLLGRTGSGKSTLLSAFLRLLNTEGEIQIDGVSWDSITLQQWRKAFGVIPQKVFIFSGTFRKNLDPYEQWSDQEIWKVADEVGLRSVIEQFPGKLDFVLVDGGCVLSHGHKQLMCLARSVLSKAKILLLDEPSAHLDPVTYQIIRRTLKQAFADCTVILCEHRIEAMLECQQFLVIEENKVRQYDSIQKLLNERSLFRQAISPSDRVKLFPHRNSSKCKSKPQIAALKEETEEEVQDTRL
Cystic fibrosis transmembrane conductance regulator, sequence (P13569 as listed by the source): as above
E3 ubiquitin-protein ligase RNF5 (Homo sapiens), sequence (Q99942 whole entry, the tested form may be a part): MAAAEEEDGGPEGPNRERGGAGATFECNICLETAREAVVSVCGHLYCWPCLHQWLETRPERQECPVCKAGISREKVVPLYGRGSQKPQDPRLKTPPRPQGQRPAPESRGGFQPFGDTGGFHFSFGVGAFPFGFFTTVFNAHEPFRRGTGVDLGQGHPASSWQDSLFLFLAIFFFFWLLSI

Regarding `Cc1ns/c(=N\C(=N\c2ccccc2)c2ccccc2)n1-c1ccccc1`, the Activity result in series [1] was “Not Active”; in the series with CFBE41o- [2] it was “Non-Toxic”; with CFBE41o- [3] it was “Toxic”. Also, the outcome in the series on CFBE41o- [4] was inactive.

With `Cc1ccccc1Cn1c(C)ns/c1=N\C(=N\c1ccccc1)c1ccccc1`, in the series on CFBE41o- [2], the Activity result is recorded as “Non-Toxic”.

With `Cc1ns/c(=N\C(=N\c2ccccc2)c2ccccc2)n1Cc1cccc(N(C)C)c1`, the Activity entry in the series with CFBE41o- [2] is recorded as “Non-Toxic”.

For `Cc1ns/c(=N\C(=N\c2ccccc2)c2ccccc2)n1Cc1ccc(Cl)cc1`, the Activity entry in the series on CFBE41o- [2] is reported as “Non-Toxic”.

As to `Cc1ns/c(=N\C(=N\c2ccccc2)c2ccccc2)n1Cc1ccc(Br)cc1`, the Activity result with CFBE41o- [2] was “Non-Toxic”. In the series with CFBE41o- [4], the result was Active.

Regarding `Cc1ns/c(=N\C(=N\c2ccccc2)c2ccccc2)n1Cc1cccc(O)c1`, the figures for the Activity entry (in series [1]; with CFBE41o- [2]; in the series with CFBE41o- [3]) were “Not Active”, “Non-Toxic” and “Toxic”, respectively. In addition, a half-maximal response in series [5] (EC50) required 1600 nM.

For the compound `Cc1ns/c(=N\C(=N\c2ccccc2)c2ccccc2)n1Cc1cccc(F)c1`, the Activity result in the series on CFBE41o- [2] is on record as “Non-Toxic”.

Take `CCC(=O)N1CCN(c2ccc(-n3c(=O)ccc4cnc5ccc(-c6cnc7ccccc7c6)cc5c43)cc2C(F)(F)F)CC1`: in the series on CFBE41o- [6], the outcome was Active.

As for `COc1cccc(Cn2c(C)ns/c2=N\C(=N\c2ccccc2)c2ccccc2)c1`, the results for the Activity entry (in [1]; in the series on CFBE41o- [2]) were “Not Active” and “Non-Toxic”, respectively. In addition, the result (in the series on CFBE41o- [4]; in series [7]; in series [8]; in series [9]; in [10]; in series [11]) was Active. Further, the outcome in series [14] and in series [16] was Active. Besides, the concentration giving a half-maximal response (EC50) in [5] came out at 1200 nM. The result in [12], in [13] and in series [15] was inactive.

Take `CC(C)C[C@@H](C=O)NC(=O)[C@H](CC(C)C)NC(=O)[C@H](CC(C)C)NC(=O)OCc1ccccc1`: the result in [17] was Active. In series [18], the outcome was inactive.

Consider `Cc1ns/c(=N\C(=N\c2ccccc2)c2ccccc2)n1Cc1ccc(C(=O)O)cc1`, for which the Activity result in series [1] was “Not Active”. The outcome in series [19] was Active.

Turning to `Cc1cccc(Cn2c(C)ns/c2=N\C(=N\c2ccccc2)c2ccccc2)c1`, in the series with CFBE41o- [2], the Activity entry is reported as “Non-Toxic”.

With `Cc1ns/c(=N\C(=N\c2ccccc2)c2ccccc2)n1Cc1ccccc1Cl`, the Activity result in the series with CFBE41o- [2] is “Non-Toxic”; in the series with CFBE41o- [3], “Toxic”.

On to `Cc1ccc(NC(=O)C2(c3ccc4c(c3)OC(F)(F)O4)CC2)nc1-c1cccc(C(=O)O)c1` [LUMACAFTOR], for which the Activity result is recorded as “Non-Toxic” with CFBE41o- [2] and “Toxic” with CFBE41o- [20].
